# Hits are enriched below; roughly 9.4% of the tested compounds scored in any of these assays.
# Lmaj promast – Leishmania major promastigote growth inhibition, primary screen | inhibition, % at 10 µM | 200,000 tested, 9% active | Leishmania major promastigotes, resazurin fluorescence viability; in the data active = inhibition above about 50%;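 note: promastigotes grown with compound for 44 hours at 28 °C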
# T cruzi repl – inhibitors of intracellular T. cruzi growth, primary screen, luminescence, NIH3T3 host cells; T. cruzi beta-gal in NIH3T3, 90 h; inhibition, % (concentration not given with the values); 300,000 tested, 1.4% active;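 active = mean inhibition across valid replicates above about 55%, limit read from the data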;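 note: signal also drops with host cell toxicity which is not excluded here; 0% = plate median of DMSO wells and 100% = zero luminescence signal; higher percent means less beta-gal luminescence so fewer parasites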
#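 System: Mouse NIH/3T3 fibroblasts infected with β-gal-expressing T. cruzi Tulahuen C4 | Quantity: NIH/3T3 cells, 5,000 per well | Reagent: 5000 reporter trypomastigotes per well | Dosing: Compound pinned at 50 nL/well, DMSO | Schedule: 3 h host attachment, then at least 90 h co-culture | Detection: GalScreen luminescence, 60 min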
# CSC inhib – cancer stem cell viability inhibitors, primary screen, luminescence; cancer stem cell-like cells viability; inhibition, % at 7.5 µM; 300,000 tested, 1.1% active; AID 2717, 2010; in the data active = inhibition above about 75%; tested in HMLE shEcad cells
# Beta cell apopt – inhibitors of cytokine-induced beta cell apoptosis, primary screen, luminescence; protection from apoptosis, % (no concentration beside the values); 300,000 tested, 0.8% active; INS-1E cytokine-induced death, ATP luminescence, 48 h; percent of positive-control rescue, neutral wells zero; AID 435005, 2010;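 active = Every replicate reaches about 75%, or at least half do and their mean reaches it too, limit read from the data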;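 note: 0% = cytokine-treated negative control wells and 100% = positive control rescue; higher means more ATP so stronger rescue from cytokine killing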
# SKKanGAS inh – S. pyogenes SKKanGAS growth inhibitors in kanamycin, primary screen, streptokinase expression inhibitor project, SKKanGAS strain, BacTiter-Glo luminescence. inhibition, % at 7.5 µM. 300,000 tested, 1.3% active. 6 h;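 active = mean replicate score, as percent of positive control median, at least 50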;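 note: strain carries kanamycin resistance gene driven by streptokinase promoter and grows in 40 µg/ml kanamycin; loss of luminescence reflects streptokinase promoter inhibition or plain growth inhibition; 0% = median of DMSO wells and 100% = positive control at its reference dose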
# Mdm2 MdmX PPI – inhibitors of human Mdm2-MdmX association, primary screen, cell-based, luminescence, split luciferase, SaOS-2, uHTS; inhibition, % at 8 µM; 330,000 tested, 3% active; Protein Mdm4 (Homo sapiens) + E3 ubiquitin-protein ligase Mdm2 (Homo sapiens), …; SaOS-2 split-luciferase Mdm2/MdmX complementation; AID 485346, 2010;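 active = inhibition of at least 50% at 8 µM in the primary screen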
# Target sequence (O15151 whole entry, looked up): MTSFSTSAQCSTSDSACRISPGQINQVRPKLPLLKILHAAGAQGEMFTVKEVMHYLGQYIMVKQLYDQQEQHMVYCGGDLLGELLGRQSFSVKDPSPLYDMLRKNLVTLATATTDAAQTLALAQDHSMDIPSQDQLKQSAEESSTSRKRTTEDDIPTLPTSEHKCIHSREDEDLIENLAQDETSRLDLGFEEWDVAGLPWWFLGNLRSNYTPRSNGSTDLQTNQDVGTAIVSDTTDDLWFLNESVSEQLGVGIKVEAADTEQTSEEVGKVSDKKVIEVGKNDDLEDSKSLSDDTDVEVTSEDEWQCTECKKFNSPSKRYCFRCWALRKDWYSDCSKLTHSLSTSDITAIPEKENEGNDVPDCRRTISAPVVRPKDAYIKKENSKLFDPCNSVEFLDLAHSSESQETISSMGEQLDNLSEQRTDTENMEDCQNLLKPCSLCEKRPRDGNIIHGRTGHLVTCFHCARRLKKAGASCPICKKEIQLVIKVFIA
# Target sequence (Q00987 whole entry, looked up): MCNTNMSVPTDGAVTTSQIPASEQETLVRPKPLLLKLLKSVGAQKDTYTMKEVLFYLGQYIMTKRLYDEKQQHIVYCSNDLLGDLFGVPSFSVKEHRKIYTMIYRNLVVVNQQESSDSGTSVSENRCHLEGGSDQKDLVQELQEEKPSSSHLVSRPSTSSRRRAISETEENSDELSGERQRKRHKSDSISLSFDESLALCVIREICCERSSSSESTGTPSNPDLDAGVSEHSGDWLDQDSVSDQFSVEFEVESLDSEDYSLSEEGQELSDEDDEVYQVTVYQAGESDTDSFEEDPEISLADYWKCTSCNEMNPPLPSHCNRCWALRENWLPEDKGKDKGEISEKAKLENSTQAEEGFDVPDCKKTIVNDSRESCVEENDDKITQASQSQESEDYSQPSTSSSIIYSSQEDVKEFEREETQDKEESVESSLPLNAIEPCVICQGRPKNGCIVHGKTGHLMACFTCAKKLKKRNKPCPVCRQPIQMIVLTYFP
# An asterisk follows results filed as active; nt = not tested or not shown.
SMILES,Lmaj promast,T cruzi repl,CSC inhib,Beta cell apopt,SKKanGAS inh,Mdm2 MdmX PPI
O=C(CSCc1nc2ccccc2[nH]1)Nc1ccc(Oc2ccccc2)cc1,64.4*,-5.0,33.9,-2.4,12.8,3.4
CCOc1ccc(N=Cc2c(C)[nH]n(-c3nc4ccccc4[nH]3)c2=O)cc1,6.8,3.7,118.2*,113.8*,41.6,34.7
C#CCn1cc(/C=N/NC(=O)COc2cccc3cccnc23)c2ccccc21,57.5*,5.6,4.0,-1.7,4.4,6.6
Cc1ccc(N2C(=O)C3C4C=CC(CNC(=S)Nc5ccc(F)cc5)(O4)C3C2=O)cc1 (stereo unspecified),66.5*,-11.5,nt,1.3,2.6,5.6
Cc1ccc(N2C(=O)C3C4C=CC(CNC(=S)Nc5ccc(Cl)cc5)(O4)C3C2=O)cc1 (stereo unspecified),82.9*,-7.1,17.1,-6.4,9.6,2.3
O=C(NCC(c1ccco1)N1CCCCC1)c1ccc([N+](=O)[O-])s1 (stereo unspecified),nt,nt,-4.2,-0.2,nt,5.1
CCOc1cc(CNc2ccc(N3CCCCC3)cc2)cc(Br)c1OCC(=O)NC(C)(C)C,24.6,57.7*,44.9,nt,0.0,-12.0
CC(C)c1cccc(C(C)C)c1NC(=S)Nc1cccc(Cl)c1,nt,-16.8,19.4,2.2,-9.7,-14.1
CC(=O)N1CCc2cc(S(=O)(=O)N3CCOCC3)ccc21,-2.7,-13.7,-7.5,-0.8,-4.9,-3.3
COc1ccc(CCNC(=O)c2ccc(Cl)cc2Cl)cc1,-4.5,7.5,-1.6,0.3,2.3,-26.4
COc1ccc(C(=O)NCc2ccc3c(c2)OCO3)cc1S(=O)(=O)NCc1ccc(Cl)cc1,61.5*,-12.5,-6.1,1.6,1.9,17.8
O=C(COC(=O)c1ncc(Cl)c(Cl)c1Cl)Nc1ccc(Cl)cn1,nt,-27.5,-4.6,-3.1,-9.1,18.9
Cc1cc(Nc2ccc(Cl)cc2)nc(-c2ccccc2O)n1,nt,36.6,27.6,-5.4,-3.1,-1.9
COc1ccc(NC(=O)c2ccc(Cl)c(NC(=O)c3ccncc3)c2)cc1,76.0*,-10.1,-9.5,-6.5,-8.1,-13.3
CCCCCCn1ccc(=N)cc1,2.1,nt,12.5,120.3*,-0.1,34.7
CCCCCCC1CC(C)(C(=O)CNc2nncs2)OC1=O (stereo unspecified),-5.9,61.9*,5.7,-10.1,-0.4,7.2
NC(=S)N/N=C/c1ccc2ccccc2c1,9.2,58.4*,-0.5,6.0,-24.0,17.5
CC(NC(=O)C(=O)NCCc1c[nH]c2ccccc12)c1ccccc1 (stereo unspecified),nt,-6.9,3.4,-0.3,3.3,-8.6
Brc1ccsc1-c1csc(-c2ccncc2)n1,nt,21.3,8.3,-3.6,7.9,-37.2
CCCCc1nc2cc(C(=O)NCCc3c(C)n[nH]c3C)ccc2o1,nt,1.1,-5.9,-1.7,-2.7,18.1
c1ccc(-c2oc3ncnc(NCCN4CCOCC4)c3c2-c2ccccc2)cc1,98.0*,34.5,-9.3,6.5,15.3,20.4
COCCNC(=O)COC(=O)c1ccc(OCC(=O)Nc2ccccc2OC)c(OC)c1,0.8,-3.6,11.6,-4.6,10.2,-12.7
N#Cc1c(-c2cccs2)cc(-c2cccnc2)nc1N,52.9*,-7.1,-7.6,1.0,4.6,37.9
OC(CN1CCN(Cc2ccccc2)CC1)c1ccc(Br)cc1 (stereo unspecified),nt,57.2*,23.6,4.0,-6.8,-33.9
O=c1ccc(-c2ccc(S(=O)(=O)Nc3ccc(F)cc3)o2)n[nH]1,nt,-8.4,-11.9,-6.3,2.3,-4.3
SMILES,Lmaj promast,T cruzi repl,CSC inhib,Beta cell apopt,SKKanGAS inh,Mdm2 MdmX PPI
CCN1CCc2nc(NC(=O)CC(c3ccccc3)c3ccccc3)sc2C1,55.5*,11.4,-14.9,-0.3,-0.2,-4.4
c1ccc(-n2ncc3c(N4CCN(CCOc5cccc6ccccc56)CC4)ncnc32)cc1,98.9*,39.5,42.2,-3.1,26.0,11.7
Cc1ccc(S(=O)(=O)NC2=C(N3CCN(Cc4ccccc4)CC3)C(=O)c3ccccc3C2=O)cc1,96.9*,-6.7,7.6,28.7,1.0,10.0
CCCc1cc(NC(=O)COC(=O)c2ccc(O)cc2O)n(-c2ccccc2)n1,nt,nt,-2.3,1.1,nt,4.7
CCC(C)(NC=O)C(=O)Nc1c(C)cccc1C (stereo unspecified),nt,-6.3,-11.5,-4.9,-4.0,-6.2
CN1/C(=C/c2cc[n+](C)c3ccccc23)C=Cc2ccccc21,100.7*,nt,nt,nt,nt,nt
Cc1ccc(S(=O)(=O)N2CCC(C(=O)Nc3ccccc3N3CCCC3)CC2)cc1C,nt,29.2,nt,-3.5,-5.8,11.1
Cc1cccc(N=C2NN=C(c3c(C)[nH]c4ccccc34)CS2)c1,3.4,4.4,14.8,7.9,97.9*,-2.2
CN(c1ccc(OC(=O)c2ccc(-n3cncn3)c([N+](=O)[O-])c2)cc1)S(=O)(=O)c1ccccc1,nt,nt,-8.0,-0.9,nt,15.8
CCc1noc(C)c1C(=O)Nc1cc(Cl)ccc1N1CCCC1,nt,-10.1,-5.9,2.8,-2.0,9.4
CCOC(=O)c1c(NC(=O)c2ccc(C)cc2)sc2c1CC(C)(C)OC2,60.7*,13.3,0.0,nt,-24.2,-0.3
CCn1c(SCC#N)nc2ccccc2c1=O,nt,-11.0,-11.6,-5.3,2.3,17.1
CC1=CCC2C(=O)N(c3cccc(C(=O)Nc4ccccc4Cl)c3)C(=O)C2C1 (stereo unspecified),nt,2.7,-0.8,-2.2,11.3,-10.4
COc1ccc(OC)c(CCNC(=O)Cn2nc(C)c3c(C)n(-c4ccccc4)nc3c2=O)c1,nt,13.8,15.3,-1.5,-8.7,16.6
FC(F)(F)c1nnc(-c2ccccc2)nc1N1CCCC1,2.0,-4.4,-6.3,-3.7,-20.0,18.6
O=C(O)C(Nc1nc(C(F)(F)F)nc2ccccc12)c1ccccc1 (stereo unspecified),nt,-4.4,-24.1,-3.9,-11.4,-4.3
CN(C)CCN(C(=O)c1ccc2ccccc2c1)c1nc2cc3c(cc2s1)OCCO3,nt,24.8,-3.7,-18.1,6.8,2.6
Cc1ccc(S(=O)(=O)NC2=C(N3CCN(c4ccccc4F)CC3)C(=O)c3ccccc3C2=O)cc1,96.2*,27.2,5.8,4.1,37.0,-66.3
O=C(NCCCO)c1cc([N+](=O)[O-])cc2c1C=Cc1ccccc1O2,96.5*,35.6,-8.4,1.3,-3.2,-2.5
Cc1ccc2ncnc(Nc3ccc(C)c(C)c3)c2c1,72.8*,3.2,79.9*,18.2,-3.3,33.0
Cn1c(=O)c2c(nc(CN3CCN(CCO)CC3)n2Cc2ccccc2Cl)n(C)c1=O,nt,-17.9,-11.4,-4.7,-5.0,-1.3
COc1cc(SC)ccc1C(=O)OCC(=O)N1CCCC1,nt,-1.7,4.1,4.0,5.7,-4.0
COC(=O)C1=C(C)N(c2ccc(Cl)cc2)/C(=C/c2ccc(O)cc2)C1=O,83.6*,-6.5,8.4,29.7,0.2,12.3
